Source: PubChem (several laboratories)
S1P1 ag-PAM = S1P1 agonists and agonism potentiators, primary screen, cell-based, primary and confirmation screens, CRE-bla reporter | S1P1 CRE-bla cells, forskolin, beta-lactamase FRET, potentiator mode; S1P1 agonist co-added at EC20, 2 nM; 100% = saturating reference agonist, 0% = basal | activation, % at 9.5 µM | hit rate 0.57% among 56,000 | Sphingosine 1-phosphate receptor 1 (Homo sapiens), P21453;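 active = activation above a cutoff set at the mean activation of all tested compounds plus 3 SD, cut at about 54% in these data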;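 note: forskolin at 4 µM as EC80 and the EC20 agonist is SEW2871; 100% = SEW2871 at its EC100 plus forskolin at EC80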
Target sequence (P21453 whole entry, looked up): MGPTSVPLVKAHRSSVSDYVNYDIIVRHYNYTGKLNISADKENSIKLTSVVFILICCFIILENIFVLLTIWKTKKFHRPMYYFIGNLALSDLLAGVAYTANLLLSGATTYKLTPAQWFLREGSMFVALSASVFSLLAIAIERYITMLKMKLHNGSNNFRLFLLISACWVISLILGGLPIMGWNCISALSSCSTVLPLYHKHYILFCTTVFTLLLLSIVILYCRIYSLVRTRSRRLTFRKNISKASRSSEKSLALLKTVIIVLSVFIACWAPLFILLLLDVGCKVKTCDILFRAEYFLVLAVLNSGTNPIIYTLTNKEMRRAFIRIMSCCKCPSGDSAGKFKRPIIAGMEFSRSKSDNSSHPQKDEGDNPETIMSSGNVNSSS
Htt clearance = clearance of mutant huntingtin inclusions, primary screen, imaging, HeLa Exon1htt(103Q)mCFP, confocal imaging | inhibition, % at 1.5 µM | hit rate 0.42% among 47,000 | aggregate imaging; zero = plate's median compound well;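 active = inhibition of aggregate fluorescence above about 70%, also judged a hit by eye on the cell image, limit read from the data, passing the limit was not always enough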;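 note: cells exposed to compound for three days before fixation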
S1P3 ag = human S1P3 receptor agonists, primary screen, cell-based, primary and confirmation, NFAT-BLA reporter | S1P3 NFAT-BLA reporter cells, agonism, FRET ratio; relative to 1 µM S1P, basal subtracted | activation, % at 4.5 µM | hit rate 0.1% among 60,000 | AID 373, 2006;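 active = activation above the screen-wide mean plus 3 SD, cut at about 4.5% in these data, passing the limit was not always enough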
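Benchmarks: high control 1 µM S1P / System: stable CHO line with human S1P3, Gα16, NFAT-BLA reporter / Dosing: single compound concentration, 4.5 µM final / Timing: 4 h compound at 37 °C, 2 h substrate at RT / Measured by: FRET β-lactamase substrate fluorescence, excitation 405 nm, 460/535 nm emission ratio, background-subtracted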
MMP13 inh = human MMP13 inhibitors, primary screen, biochemical, FRET peptide cleavage. Collagenase 3 (Homo sapiens), P45452. MMP-13 fTHP FRET cleavage, Mca fluorescence. inhibition, % at 4 µM. hit rate 0.07% among 65,000;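 active = inhibition above the mean of compound-free control plate wells plus 3 SD, cut at about 14% in these data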;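 note: 0% = DMSO wells and 100% = wells with reference MMP-13 inhibitor after basal subtraction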
* marks the source's active call; other numbers are inactive results; i = inactive; / = not tested or not shown. This is a sample that favours compounds with a hit; in the whole collection about 0.78% have one here.

SMILES | S1P1 ag-PAM | Htt clearance | S1P3 ag | MMP13 inh
Clc1ccc(-n2nnnc2Sc2ncnc3sccc23)cc1 | 82* | -46 | 1 | -5
O=C(Nc1cccc(C(F)(F)F)c1)N1CCC(c2nc(-c3ccc(F)cc3)no2)CC1 | 58* | -13 | -1 | 2
COc1cc(C(C(=O)NC(C)(C)C)N(Cc2ccc3c(c2)OCO3)C(=O)c2cnccn2)cc(OC)c1OC (stereo not drawn) | / | 14 | / | /
CCN(CC)C(=O)Cn1cnc2sc(C(=O)Nc3cc(OC)c(OC)c(OC)c3)c(C)c2c1=O | / | 54 | / | /
CCCCCCOc1ccc(C(CC(=O)O)C(N)=O)cc1 (stereo not drawn) | -7 | 25 | 0 | 26*
CCCCn1c(NC(=O)c2ccc(F)cc2)c(C#N)c2nc3ccccc3nc21 | -190 | / | 4.7* | -52
O=C(Nc1ccc(Br)cc1)c1ccc(N2C(=O)C3CC=C(Cl)CC3C2=O)cc1 (stereo not drawn) | / | -32 | / | /
c1ccc2c(c1)[nH]c1c(N3CCC4(CC3)OCCO4)ncnc12 | 14 | / | -7 | -58
CCSc1nnnn1-c1ccccc1 | / | 34 | / | /
CC1=C(C(=O)OCc2ccc3c(c2)OCO3)C(c2ccc(Cl)cc2)NC(=O)N1 (stereo not drawn) | 113* | / | -2 | 2
CCCC(=O)c1ccc(N2CCN(C(=O)c3ccccc3Br)CC2)c(F)c1 | 98* | -11 | -2 | 4
O=C(CCCC(=O)N1CCCc2ccccc21)N1CCCc2ccccc21 | / | -43 | / | 3
CCOCC(=O)Nc1nc(-c2ccccc2)c(CC)s1 | / | -72 | / | /
CC(C)CC(=O)OCc1cn(-c2ccccc2)nn1 | / | -15 | / | /
CCCCC(=O)Nc1ncc2c(n1)CC(C)(C)CC2=O | / | 14 | -1 | 8
CCc1oc2ccccc2c1C(=O)c1cc(Br)c(O)c(Br)c1 | 68* | / | -2 | 0
COc1ccc(C2CCCN2C(=O)Nc2ccc(Cl)cc2)cc1OC (stereo not drawn) | / | -20 | / | /
Cc1ccc2[nH]c3c(N4CCN(Cc5ccccc5)CC4)ncnc3c2c1 | 33 | 26 | -2 | -45
CCCc1ccc(Oc2cn[nH]c2-c2ccc(O)cc2O)cc1 | 74* | 5 | -1 | 2
COc1ccc(Cl)cc1-c1nc(-c2ccc(NC(=O)c3ccncc3)cc2)no1 | 26 | / | 0 | 0
CC(C)N(C(=O)c1ccc2nc3c4ccccc4c4ccccc4c3nc2c1)C(C)C | / | -14 | / | /
Cc1ccccc1NC(=O)CSc1nc(N)c(C#N)c(-c2cccs2)c1C#N | -3 | 0 | 0 | 2
CCOc1ccc(-c2nnc(-c3cccnc3)o2)cc1OCC | 89* | -22 | -1 | -9
Cc1ccc2[nH]c3c(N4CCCCCC4)ncnc3c2c1 | 97* | / | -4 | -15
CCC(=O)Nc1ccc(Oc2ccc3c(c2)C(=O)N(c2ccc(O)cc2)C3=O)cc1 | / | -15 | / | /
SMILES | S1P1 ag-PAM | Htt clearance | S1P3 ag | MMP13 inh
COCCCn1cnc2c(c1=O)c1nc3ccccc3nc1n2CCc1ccccc1 | -10 | / | 0 | -122
COc1ccc(CN(C(=O)c2cnccn2)C(C(=O)NC(C)(C)C)c2cc(OC)c(OC)c(OC)c2)cc1 (stereo not drawn) | / | 70* | / | /
Cc1ccc(-c2nc3sc4c(N)ncnc4c3c3c2CCCC3)cc1 | / | -10 | / | /
CC(=O)Oc1cc2oc(=O)c3c(c2cc1Cl)CCC3 | -16 | / | 1 | i
NC(=O)c1ccc(OCC(F)(F)C(F)(F)C(F)(F)C(F)(F)C(F)(F)C(F)F)cc1 | 63* | / | -1 | -5
COc1ccccc1Oc1ccc2c(c1)C(=O)N(c1ccc(O)cc1)C2=O | 112* | / | -1 | -3
c1ccc2c(c1)oc1c(NCc3ccc4c(c3)OCO4)ncnc12 | 90* | / | 0 | 1
c1ccc2c(c1)CCN(c1ncnc3c1[nH]c1ccccc13)C2 | 113* | / | -8 | -55
CC(=O)Nc1ccc(N2C(C(C)=O)=NN(c3ccc(Cl)cc3)C2c2sccc2C)cc1 (stereo not drawn) | / | -18 | / | /
CCOc1ccccc1OCCCCCc1c(C)n[nH]c1C | 89* | / | 0 | -2
Nc1ccc(Sc2nnnn2-c2ccccc2)c(Cl)c1 | 34 | / | 0 | -2
CCc1ccc2oc(-c3cc(N)cc(C)c3O)nc2c1 | 65* | 25 | -1 | 0
CCCOC(=O)c1ccc(OCC(O)Cn2c(C)nc3ccccc32)cc1 (stereo not drawn) | 95* | / | -1 | 1
Nc1c(C(=O)NCc2ccc3c(c2)OCO3)c2nc3ccccc3nc2n1CCCN1CCOCC1 | -137 | / | 7.9* | -194
O=C(NC1=NCCS1)c1cc(-c2ccccc2)nn1-c1ccccc1 | 52 | / | 11* | -6
O=C(N/C(=C/c1ccc(Br)cc1)c1nc2ccccc2[nH]1)c1ccco1 | / | 80* | / | /
c1ccc(CN2CCN(c3ncnc4c3[nH]c3ccccc34)CC2)cc1 | 63* | / | -6 | -21
O=C(/C=C\Nc1cccc(F)c1)c1ccc2c(c1)OCO2 | -6 | 84* | -3 | -10
CCOc1ccc(N2CC(C(=O)Nc3ccccc3N3CCOCC3)CC2=O)cc1 (stereo not drawn) | / | -60 | / | /
COc1ccc(C(=O)COc2ccccc2N2C(=O)C3C4C=CC(C4)C3C2=O)cc1 (stereo not drawn) | / | -68 | / | /
Nc1nnc(-c2ccccc2)c(-c2ccccc2)n1 | -46 | 30 | 0 | 4
Cc1cc2ncn(/N=C/c3ccc([N+](=O)[O-])o3)c2cc1C | / | 8 | / | /
COCCn1c(C)cc(C(=O)CSc2nnc3ccccn23)c1C | -16 | / | 0 | -1
Nc1c(C(=O)NCCN2CCOCC2)c2nc3ccccc3nc2n1CCc1ccccc1F | -64 | / | 7 | -114
CN1/C(=C/C(=O)c2nc(S(C)(=O)=O)ncc2Cl)C(C)(C)c2ccccc21 | 110* | / | -2 | 7
SMILES | S1P1 ag-PAM | Htt clearance | S1P3 ag | MMP13 inh
O=C(COc1ccccc1)Nc1ccc(S(=O)(=O)N2CCOCC2)cc1 | -14 | -44 | -1 | 1
O=C(Oc1ccc(-c2nnco2)cc1)N(c1ccccc1)c1ccccc1 | / | -15 | 16* | -1
CC(C)(C)C1CCC2(CC1)C(C#N)=C(SCC(=O)Nc1ccccc1)NC(=O)C2C#N (stereo not drawn) | 79* | / | -4 | 2
COCCn1c(C)cc(C(=O)CSc2nc3ccccc3o2)c1C | 66* | / | 0 | -8
Nc1c(C(=O)NCCN2CCOCC2)c2nc3ccccc3nc2n1-c1ccc2c(c1)OCO2 | -13 | / | 0 | -31
O=C(COc1ccccc1)NC(Cc1c[nH]c2ccccc12)C(=O)O (stereo not drawn) | -18 | 71* | -1 | 1
O=C(CSc1nnc(-c2ccco2)n1Cc1ccco1)Nc1ccccc1 | / | 29 | / | /
COc1nc(N)nc(N2CCOCC2)n1 | -6 | / | -1 | 15*
CCn1c(COc2cccc(C)c2C)nnc1SCC(=O)N1CCN(c2ccc(OC)cc2)CC1 | / | 7 | / | /
Cc1sc2ncnc(Sc3nnnn3-c3ccccc3)c2c1C | 87* | -19 | -1 | -40
CCOC(=O)C1CCN(c2ncnc3c2oc2ccccc23)CC1 | 97* | 53 | -1 | 0
